Our source for the MIC and Activity values is ChEMBL document CHEMBL1671800, “Synthesis and antimycobacterial properties of N-substituted 6-amino-5-cyanopyrazine-2-carboxamides” (2011).

Converted amounts (≈) assume the structure as drawn. The source made the active and inactive calls. The calls are words filed in the database; no cut-off is given here.

One experiment concerns Mycobacterium kansasii. The experiment in a line: Antimycobacterial activity against Mycobacterium kansasii CNCTC My 235/80 after 6 days by microdilution method. Format: functional. The note with it: CNCTC My 235/80, 144 h. In outline: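 Compounds were dissolved in DMSO and diluted in Šula's semisynthetic medium at pH 5.5, at final concentrations of 200 to 3.125 μg/mL in twofold steps; DMSO stayed ≤1% v/v. The strain was added as a suspension in isotonic saline and incubated at 37 °C. Growth was read visually after 6 days; MIC is the lowest concentration that inhibited growth. Pyrazinamide served as standard.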
(In general: Broth dilution looks for growth in wells or tubes with falling amounts of substance.)

Another experiment relates to Escherichia coli. Briefly: Antibacterial activity against Escherichia coli CCM 4517 after 24 to 48 hrs by broth microdilution method. It is filed as functional, organism-based. In outline: (§1)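 Strains subcultured on Mueller-Hinton agar at 35 °C and passaged onto MHA before testing. Inoculum suspended in sterile 0.85% saline and adjusted to 0.5 McFarland (1.5×10^8 CFU/mL). Compounds in DMSO (final ≤1% v/v) in Mueller-Hinton broth at pH 7.0, with medium and DMSO-alone controls. Static incubation at 35 °C; MIC taken as 95% growth inhibition versus control at 24 and 48 h.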

Experiment [1] deals with Staphylococcus aureus. Briefly: Antibacterial activity against Staphylococcus aureus CCM 4516/08 after 24 to 48 hrs by broth microdilution method. It is filed as functional, organism-based. In outline:
as §1

For experiment [2], the system named is Staphylococcus aureus. Briefly: Antibacterial activity against methicillin-resistant Staphylococcus aureus H 5996/08 after 24 to 48 hrs by broth microdilution method. It is filed as functional, organism-based. In outline: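 Strains were subcultured on Mueller-Hinton agar at 35 °C, and the inoculum was suspended in 0.85% saline to 0.5 McFarland (1.5×10^8 CFU/mL). Microdilution was done in Mueller-Hinton broth, pH 7.0, with final DMSO at most 1% (v/v). MIC, set at 95% growth inhibition versus control, was read after 24 and 48 h of static incubation at 35 °C.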

Experiment [3] has as its system Mycobacterium tuberculosis. Briefly: Antimycobacterial activity against Mycobacterium tuberculosis H37Rv CNCTC My 331/88 after 14 days by microdilution method. It is filed as functional. The note with it: H37Rv CNCTC My 331/88, 336 h. In outline:
(§2)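 Compounds in DMSO were diluted in Šula's semisynthetic medium, pH 5.5, to final 200–3.125 μg/mL, with DMSO at most 1% (v/v). Mycobacteria were added as a suspension in isotonic saline and grown at 37 °C. MIC was read visually after 14 days as the lowest concentration inhibiting growth.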

For experiment [4], the system named is Mycobacterium avium. The experiment in a line: Antimycobacterial activity against Mycobacterium avium CNCTC My 152/73 after 14 days by microdilution method. Format: functional. The note with it: CNCTC My 152/73, 336 h. A digest of the protocol:
as §2

Another experiment has as its system Enterobacter sp. The experiment in a line: Antibacterial activity against Enterobacter sp. J 14365/ 08 after 24 to 48 hrs by broth microdilution method. Format: functional, organism-based.
The test system of experiment [5] is Staphylococcus epidermidis. Briefly: Antibacterial activity against Staphylococcus epidermidis H 6966/08 after 24 to 48 hrs by broth microdilution method. Format: functional, organism-based.
Experiment [6] has as its system Klebsiella pneumoniae. Briefly: Antibacterial activity against Klebsiella pneumoniae D11750/08 after 24 to 48 hrs by broth microdilution method. Format: functional, organism-based.
Experiment [7] has as its system Mycobacterium avium. Briefly: Antimycobacterial activity against Mycobacterium avium CNCTC My 80/72 after 14 days by microdilution method. It is filed as functional. The note with it: CNCTC My 80/72, 336 h. A digest of the protocol: as §2
In experiment [8] the test system is Klebsiella pneumoniae. The experiment in a line: Antibacterial activity against ESBL-positive Klebsiella pneumoniae J 14368/08 after 24 to 48 hrs by broth microdilution method. It is filed as functional, organism-based.
The next experiment concerns Pseudomonas aeruginosa. The experiment in a line: Antibacterial activity against Pseudomonas aeruginosa CCM 1961 after 24 to 48 hrs by broth microdilution method. Format: functional, organism-based. In outline:
as §1

By MIC is commonly meant the lowest concentration that inhibits growth of the organism. Consider `CCCNc1nc(C(N)=O)cnc1C#N`, for which the MIC was above 200 µg/mL against Mycobacterium kansasii, 50 µg/mL (≈ 244 µM) in [3], above 200 µg/mL in the experiment on Mycobacterium avium [4] and above 200 µg/mL against Mycobacterium avium [7]. Further, the outcome (in the experiment with Escherichia coli; in the experiment on Staphylococcus aureus [1]; in the experiment with Staphylococcus aureus [2]; in the experiment with Enterobacter sp.; in experiment [5]; in the experiment with Klebsiella pneumoniae [6]) was inactive. Also, the result with Klebsiella pneumoniae [8] and with Pseudomonas aeruginosa was inactive.
Turning to `CN1CCN(c2nc(C(N)=O)cnc2C#N)CC1`, the MIC (in the experiment with Mycobacterium kansasii; in [3]; with Mycobacterium avium [4]; in the experiment on Mycobacterium avium [7]) was above 200 µg/mL each time. Besides, the outcome (in the experiment with Escherichia coli; in the experiment on Staphylococcus aureus [1]; in the experiment on Staphylococcus aureus [2]; in the experiment with Enterobacter sp.; in experiment [5]; in the experiment on Klebsiella pneumoniae [6]) was inactive. The result in the experiment with Klebsiella pneumoniae [8] and in the experiment with Pseudomonas aeruginosa was inactive.
With `N#Cc1ncc(C(N)=O)nc1NC1CCCCC1`, the MIC (in the experiment on Mycobacterium kansasii; in experiment [3]; against Mycobacterium avium [4]; with Mycobacterium avium [7]) was above 200 µg/mL throughout. Further, the result (in the experiment on Escherichia coli; in the experiment with Staphylococcus aureus [1]; with Staphylococcus aureus [2]; with Enterobacter sp.; in [5]; in the experiment with Klebsiella pneumoniae [6]) was inactive. For the same compound, the outcome in the experiment on Klebsiella pneumoniae [8] and in the experiment with Pseudomonas aeruginosa was inactive.
Turning to `CCCCCCCNc1nc(C(N)=O)cnc1C#N`, the MIC against Mycobacterium kansasii turned out to be 100 µg/mL (≈ 383 µM); in [3], 12.5 µg/mL (≈ 47.8 µM); in the experiment with Mycobacterium avium [4], 100 µg/mL (≈ 383 µM); with Mycobacterium avium [7] it was 100 µg/mL (≈ 383 µM). In addition, the outcome (in the experiment with Escherichia coli; in the experiment with Staphylococcus aureus [1]; with Staphylococcus aureus [2]; in the experiment on Enterobacter sp.; in experiment [5]; in the experiment on Klebsiella pneumoniae [6]) was inactive. The result in the experiment with Klebsiella pneumoniae [8] and with Pseudomonas aeruginosa was inactive.
Take `N#Cc1ncc(C(N)=O)nc1NC1CCCC1`: the MIC (against Mycobacterium kansasii; in experiment [3]; in the experiment with Mycobacterium avium [4]; in the experiment with Mycobacterium avium [7]) was above 200 µg/mL each time. Moreover, the result (in the experiment on Escherichia coli; with Staphylococcus aureus [1]; in the experiment on Staphylococcus aureus [2]; in the experiment with Enterobacter sp.; in experiment [5]; in the experiment with Klebsiella pneumoniae [6]) was inactive. Further, the outcome in the experiment on Klebsiella pneumoniae [8] and in the experiment with Pseudomonas aeruginosa was inactive.
Consider `CNc1nc(C(N)=O)cnc1C#N`, for which the MIC with Mycobacterium kansasii was above 200 µg/mL; in experiment [3], 200 µg/mL (≈ 1130 µM); with Mycobacterium avium [4] it was above 200 µg/mL; against Mycobacterium avium [7], above 200 µg/mL. In addition, the result (with Escherichia coli; in the experiment with Staphylococcus aureus [1]; with Staphylococcus aureus [2]; with Enterobacter sp.; in experiment [5]; in the experiment with Klebsiella pneumoniae [6]) was inactive. The outcome in the experiment with Klebsiella pneumoniae [8] and with Pseudomonas aeruginosa was inactive.
Regarding `CCN(CC)c1nc(C(N)=O)cnc1C#N`, the MIC (against Mycobacterium kansasii; in experiment [3]; against Mycobacterium avium [4]; against Mycobacterium avium [7]) was above 200 µg/mL throughout. The result (in the experiment with Escherichia coli; in the experiment on Staphylococcus aureus [1]; in the experiment on Staphylococcus aureus [2]; with Enterobacter sp.; in experiment [5]; in the experiment on Klebsiella pneumoniae [6]) was inactive. The outcome in the experiment with Klebsiella pneumoniae [8] and in the experiment on Pseudomonas aeruginosa was inactive.
On to `N#Cc1ncc(C(N)=O)nc1NC1CCCCCC1`, for which the MIC (against Mycobacterium kansasii; in experiment [3]; against Mycobacterium avium [4]; in the experiment with Mycobacterium avium [7]) was above 200 µg/mL throughout. The result (in the experiment on Escherichia coli; in the experiment on Staphylococcus aureus [1]; in the experiment on Staphylococcus aureus [2]; with Enterobacter sp.; in [5]; with Klebsiella pneumoniae [6]) was inactive. Besides, the outcome in the experiment on Klebsiella pneumoniae [8] and in the experiment with Pseudomonas aeruginosa was inactive.
For the compound `N#Cc1ncc(C(N)=O)nc1N1CCOCC1`, the minimal inhibitory concentration (MIC) (in the experiment on Mycobacterium kansasii; in experiment [3]; against Mycobacterium avium [4]; in the experiment on Mycobacterium avium [7]) was above 200 µg/mL in each case. Moreover, the outcome (with Escherichia coli; in the experiment on Staphylococcus aureus [1]; in the experiment on Staphylococcus aureus [2]; with Enterobacter sp.; in experiment [5]; in the experiment with Klebsiella pneumoniae [6]) was inactive. The outcome in the experiment on Klebsiella pneumoniae [8] and in the experiment with Pseudomonas aeruginosa was inactive.
Turning to `CCCCCCCCNc1nc(C(N)=O)cnc1C#N`, the MIC (against Mycobacterium kansasii; in experiment [3]; with Mycobacterium avium [4]; against Mycobacterium avium [7]) was above 200 µg/mL throughout. The outcome (in the experiment with Escherichia coli; with Staphylococcus aureus [1]; in the experiment on Staphylococcus aureus [2]; in the experiment on Enterobacter sp.; in experiment [5]; with Klebsiella pneumoniae [6]) was inactive. Besides, the result with Klebsiella pneumoniae [8] and in the experiment on Pseudomonas aeruginosa was inactive.
As to `CCCCCCNc1nc(C(N)=O)cnc1C#N`, the MIC against Mycobacterium kansasii was above 200 µg/mL; in experiment [3], 12.5 µg/mL (≈ 50.5 µM); against Mycobacterium avium [4], above 200 µg/mL; in the experiment with Mycobacterium avium [7], above 200 µg/mL. Further, the result (in the experiment with Escherichia coli; in the experiment on Staphylococcus aureus [1]; in the experiment on Staphylococcus aureus [2]; in the experiment on Enterobacter sp.; in experiment [5]; with Klebsiella pneumoniae [6]) was inactive. Moreover, the outcome in the experiment on Klebsiella pneumoniae [8] and in the experiment with Pseudomonas aeruginosa was inactive.
As to `CCNc1nc(C(N)=O)cnc1C#N`, the MIC was above 200 µg/mL with Mycobacterium kansasii, 100 µg/mL (≈ 523 µM) in [3], above 200 µg/mL against Mycobacterium avium [4] and above 200 µg/mL against Mycobacterium avium [7]. In addition, the result (in the experiment with Escherichia coli; in the experiment with Staphylococcus aureus [1]; in the experiment with Staphylococcus aureus [2]; with Enterobacter sp.; in experiment [5]; in the experiment with Klebsiella pneumoniae [6]) was inactive. The result in the experiment on Klebsiella pneumoniae [8] and in the experiment with Pseudomonas aeruginosa was inactive.
As for `NC(=O)c1cnccn1` [PYRAZINAMIDE], the MIC is above 200 µg/mL against Mycobacterium kansasii, 12.5 µg/mL (≈ 102 µM) in experiment [3], above 200 µg/mL in the experiment with Mycobacterium avium [4] and above 200 µg/mL with Mycobacterium avium [7].
Turning to `CCCCNc1nc(C(N)=O)cnc1C#N`, the MIC (in the experiment on Mycobacterium kansasii; in experiment [3]; in the experiment with Mycobacterium avium [4]; in the experiment on Mycobacterium avium [7]) was above 200 µg/mL in each case. Moreover, the outcome (in the experiment with Escherichia coli; in the experiment on Staphylococcus aureus [1]; in the experiment with Staphylococcus aureus [2]; with Enterobacter sp.; in [5]; in the experiment with Klebsiella pneumoniae [6]) was inactive. Also, the outcome in the experiment on Klebsiella pneumoniae [8] and in the experiment on Pseudomonas aeruginosa was inactive.
